Assay outcomes (PubChem)
Most compounds without a hit are left out; they make up all but 2.7% or so of the library.
OX1R antag-1: OX1R (HCRTR1) antagonists, primary screen, fluorescence, CHO/OX1R cells, Fluo-8 calcium, orexin A. inhibition, % at 5 µM. Fluo-8 calcium fluorescence. hit rate 0.43% among 330,000. Orexin/Hypocretin receptor type 1 (Homo sapiens), O43613;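 active = inhibition above its plate's threshold, mean inhibition of all tested compounds on the plate plus 3 SD, cut at about 37% in these data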;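 note: 0% = orexin A challenge wells and 100% = SB-334867-A antagonist wells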
OX1R antag-2: antagonists of human orexin 1 receptor (OX1R). OX1R-expressing cells, FRET antagonist read-out. Orexin/Hypocretin receptor type 1 (Homo sapiens), O43613. hit rate 1.8% among 330,000. inhibition, % at 6.6 µM; in the data active = inhibition mostly above about 38%, no sharp cut-off; inactive = mostly below about 40%;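 note: 0% = agonist challenge alone and 100% = reference antagonist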
V1R ag counter: agonists of human V1a receptor, primary screen, counter-screen for OXTR agonist project, fluorescence, CHO-V1R cells. Fluo-8 calcium fluorescence, agonist mode; 0% DMSO, 100% 3 nM vasopressin. AID 2797, 2010. hit rate 0.25% among 320,000. activation, % at 3 µM;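 active = activation above the mean activation of all tested compounds plus 3 SD, per screening run, cut at about 20% in these data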;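 note: signal is peak over basal fluorescence ratio across a 100 second FLIPR read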
Target sequence (P37288 whole entry, looked up): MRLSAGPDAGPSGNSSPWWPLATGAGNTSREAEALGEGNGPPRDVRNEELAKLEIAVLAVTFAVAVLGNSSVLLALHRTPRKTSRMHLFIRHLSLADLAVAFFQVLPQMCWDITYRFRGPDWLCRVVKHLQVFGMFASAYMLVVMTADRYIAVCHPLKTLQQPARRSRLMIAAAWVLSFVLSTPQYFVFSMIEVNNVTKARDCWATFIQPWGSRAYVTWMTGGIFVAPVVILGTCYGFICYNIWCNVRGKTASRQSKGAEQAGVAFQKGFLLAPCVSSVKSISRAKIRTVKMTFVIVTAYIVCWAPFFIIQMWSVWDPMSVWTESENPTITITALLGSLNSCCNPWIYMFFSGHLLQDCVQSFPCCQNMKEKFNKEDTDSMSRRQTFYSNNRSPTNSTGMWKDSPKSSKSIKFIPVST
OXTR potentiator: human OXTR potentiators, primary screen, fluorescence, CHO-OTR cells, Fluo-8 calcium; hit rate 0.061% among 320,000; Fluo-8 calcium fluorescence, potentiator mode; 0% = oxytocin EC15, 100% = EC100; AID 2445, 2010; activation, % at 3 µM; Oxytocin receptor (Homo sapiens), P30559;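 active = activation above that plate's cutoff, the mean activation of tested compounds plus 3 SD, cut at about 6.6% in these data, passing the limit was not always enough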;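 note: 100% uses oxytocin at 75 nM as the full agonist control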
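assay system = CHO-OTR cells, human receptor | schedule = compound 6 min at room temperature before oxytocin, 100 s read | detection = Fluo-8 intracellular calcium fluorescence, ex 470-495, em 515-575 nm | evaluation = normalized max/min fluorescence ratio, % activation | control set = EC15 oxytocin alone as 0%, 75 nM oxytocin (EC100) as 100%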
OXTR ag: human OXTR agonists, primary screen, fluorescence, CHO-OTR cells, Fluo-8 calcium. Oxytocin receptor (Homo sapiens), P30559. Fluo-8 calcium fluorescence; normalized: DMSO 0%, oxytocin 100%. activation, % at 3 µM. hit rate 0.32% among 320,000;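 active = activation above the mean of all tested compounds plus 3 SD, cutoff set per screening run, cut at about 20% in these data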;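 note: peak over basal fluorescence ratio from a 100 s FLIPR kinetic read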
CHO parental Ca: ATP-evoked calcium signal inhibitors, parental CHO, primary screen, counter-screen for OX1R antagonist project, cell-based, fluorescence, Fluo-8 calcium dye; AID 463079, 2010; hit rate 0.63% among 330,000; parental CHO-K1, ATP-induced calcium, Fluo-8 fluorescence; inhibition, % at 5.6 µM;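 active = inhibition above that plate's mean sample inhibition plus 3 SD, cut at about 26% in these data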;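 note: 0% = ATP-challenged DMSO wells and 100% = DMSO wells without ATP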
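Test system: untransfected parental CHO cell line. Compound: one dose, 5.6 µM nominal. Detection: intracellular calcium via Fluo-8 no-wash fluorescent dye. Measure: % inhibition. Benchmarks: ATP-challenged DMSO wells low, unchallenged DMSO wells high.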
An asterisk follows results filed as active.

SMILES	OX1R antag-1	OX1R antag-2	V1R ag counter	OXTR potentiator	OXTR ag	CHO parental Ca
COCC1CCN(C(=O)c2cc(COc3ccc4ncccc4c3)on2)CC1	21	22	8	-13	17	42*
COc1ccc(NC(=O)CC2C(=O)N(C)C(=S)N2CCc2ccccc2F)cc1 (stereo unspecified)	-21	4	6	-30	3	-6
O=[N+]([O-])c1cncc([N+](=O)[O-])c1Nc1cccc(O)c1	4	56*	2	-5	0	-6
CCC(=O)N(CCC(c1ccc(C)cc1)c1ccco1)Cc1ccco1 (stereo unspecified)	-20	18	-1	-2	0	-26
Cc1nn(-c2ccccc2)c(N)c1N=O	-8	61*	1	-3	0	-6
Cc1cccc(N2CCN(S(=O)(=O)c3ccc4c(c3)C(C)(C)C(=O)N4C)CC2C)c1 (stereo unspecified)	-13	6	-1	-12	-3	-8
Cc1ccc(N(CC(O)Cn2c3ccccc3c3ccccc32)S(C)(=O)=O)cc1 (stereo unspecified)	21	31	5	-4	7	0
CCN(CC(=O)Nc1ccc(NC(C)=O)cc1)C(=O)CSCc1c(C)noc1C	1	2	1	2	0	2
COc1cc(OC)c2c(=O)cc(-c3ccccc3)oc2c1	-30	44*	0	-6	1	-16
Fc1ccc(NC(=S)N2CCCN(c3ccc(C(F)(F)F)cn3)CC2)c(F)c1	57*	16	12	-17	12	22
CC(C)c1ccc(CNCCCSc2ncccn2)cc1	-1	14	2	0	0	-10
O=C(CCN1C(=O)/C(=C\c2ccccc2)SC1=S)NNC(=O)c1ccccc1O	10	64*	9	-30	12	3
CC(CCc1ccccc1)NC(=O)COC(=O)c1ccc([N+](=O)[O-])cc1 (stereo unspecified)	-23	13	1	-5	-1	-18
CCOC(=O)C1=C(COC(=O)/C=C/c2cccc(F)c2)NC(=O)NC1C (stereo unspecified)	9	8	1	-6	2	-18
FC(F)Sc1ccc(NC(=S)NC(c2ccccc2)c2ccccc2)cc1	23	41*	11	-16	11	39*
CCN(CC)c1ccc2c(-c3ccc(S(=O)(=O)O)cc3S(=O)(=O)[O-])c3ccc(=[N+](CC)CC)cc-3oc2c1	93*	-38	180*	-10	266*	75*
COc1cc(/C=C/c2nnc3c4ccccc4ncn23)cc(OC)c1OC	-3	65*	0	-6	1	-3
CCn1c(=O)c(CCC(=O)N2CCN(c3ccccn3)CC2)c(C)c2c(C)nn(-c3ccccc3)c21	-14	7	0	-5	-1	3
Cc1cccc(NC2=C/C(=N/S(=O)(=O)c3cccs3)c3ccccc3C2=O)c1	-24	14	0	-2	0	-20
CC(=O)N(/N=C1\Sc2ccccc2C1=O)c1ccc(C)cc1C	-15	56	-1	-15	-2	-9
O=c1c2cc(Br)ccc2nc2n1CCCCC2	-21	17	0	-3	0	-16
O=C(NCCc1cn2ccccc2n1)c1cc(COc2ccc3ncccc3c2)on1	47*	65*	13	-16	16	47*
COCCCNC(=O)CN1C(=O)/C(=C/c2ccccc2)Sc2ccccc21	-4	68*	-1	-4	-2	1
COc1cc(/C=N/NC(=O)c2cc3ccccc3[nH]2)ccc1O	16	46*	5	-1	0	-7
O=C1c2ccc([N+](=O)[O-])cc2C(=O)N1Cc1cccnc1	-18	77*	0	-12	0	-2
SMILES	OX1R antag-1	OX1R antag-2	V1R ag counter	OXTR potentiator	OXTR ag	CHO parental Ca
O=C(COc1ccc(Cl)cc1Br)Nc1ccncc1	-6	19	8	-6	12	24
O=c1[nH][nH]c(=O)c2cc([N+](=O)[O-])ccc12	-14	52*	1	1	2	-7
CCOC(=O)/C(C#N)=C/C=C1\C=Cc2ccccc2N1CC	-18	64	5	-1	7	-5
Cc1occc1C(=O)/C(C#N)=C/c1ccc(O)c(Br)c1	-7	12	2	-5	4	-1
COc1cccc(C(=O)Nc2nnc(-c3ccccc3)s2)c1OC	4	52*	2	-8	0	9
O=C(Nc1cccc(-c2ccc(F)cc2)c1)C1CCCN(C(=O)c2cscn2)C1 (stereo unspecified)	-24	7	4	-8	9	-28
COc1ccc(OC)c(CC(NC(C)=O)C(=O)NC2CCN(c3cc(C)nc4ncnn34)CC2)c1 (stereo unspecified)	-3	-1	1	-13	0	31*
Cc1ccccc1/C=C/C1=NCCN1	-8	7	1	-2	-1	-2
COc1cccc(-c2nn3c(-c4cccc(C)c4)nnc3s2)c1	-4	57*	0	1	1	-29
CCN(CC(=O)NCc1ccc(Cl)cc1)C(=O)c1ccc(S(=O)(=O)N(C)C)cc1	-12	12	-1	-3	-1	-12
CCOC(=O)c1sc(NC(=O)Nc2ccccc2)cc1C	28	61*	10	-10	10	22
O=C(c1ccco1)N1CCN(c2c([N+](=O)[O-])nn(-c3ccc(Cl)cc3)[n+]2[O-])CC1	-18	42*	-1	-4	-2	-18
CCOC(=O)c1ccc(NC(=S)N2CCSC2c2ccc(Br)cc2)cc1 (stereo unspecified)	55*	4	37*	-14	48*	46*
CC(=O)c1ccc(NC(=O)c2cc(CC(C)C)on2)cc1	-7	2	1	-3	-1	36*
CCCc1nnc2n1N=C(c1ccc([N+](=O)[O-])cc1)CS2	-21	45*	-2	-6	-2	10
Cc1nn(C(C)C)c(C)c1CN1CCN(Cc2ccsc2)C(CCO)C1 (stereo unspecified)	2	2	1	-5	0	-5
Cc1ccc(C(=O)OCc2nnc(-c3ccccc3)o2)s1	-17	11	-1	-13	-1	-1
CC1CCC(C(C)C)C(OC(=O)Cn2c(-c3ccc(Cl)cc3)[n+](C)c3ccccc32)C1 (stereo unspecified)	4	9	-1	-4	0	25
